Experimental data from different studies.
pIC50: −log10 of the molar value.
Pancreatic alpha-amylase: Pancreatic alpha-amylase (Homo sapiens, UniProt P04746)
MAOB: Amine oxidase [flavin-containing] B (MAOB, Homo sapiens, UniProt P27338)
ALDH1A3: Retinaldehyde dehydrogenase 3 (ALDH1A3, Homo sapiens, UniProt P47895)
PADI4: Protein-arginine deiminase type-4 (PADI4, Homo sapiens, UniProt Q9UM07)
HDAC9: Histone deacetylase 9 (HDAC9, Homo sapiens, UniProt Q9UKV0)
CHRM4: Muscarinic acetylcholine receptor M4 (CHRM4, Homo sapiens, UniProt P08173)
CA9: Carbonic anhydrase 9 (CA9, Homo sapiens, UniProt Q16790)

target | read-out | mode | method | setting | pIC50 | SMILES
Pancreatic alpha-amylase | enzyme activity | inhibitor | absorbance |  | 4.33 | COc1cc(/C=N/NC(=S)NN=Cc2ccc(CO)o2)ccc1Oc1ccnc2cc(Cl)ccc12
MAOB | enzyme activity | inhibitor |  |  | 7.62 | O=C(Nc1ccc(F)c(F)c1)c1ccc2c(c1)C(=O)NC2=O
ALDH1A3 | enzyme activity | inhibitor |  |  | > 5.00 | CC(C)N(CCC(=O)c1ccc2ccccc2c1)Cc1ccccc1
PADI4 | enzyme activity | inhibitor | fluorescence | with preincubation | 6.14 | N=C(CCl)NCCC[C@H](NC(=O)c1ccc(O)cc1)c1nc2ccccc2[nH]1
HDAC9 | enzyme activity | inhibitor |  |  | 6.41 | O=C(NO)c1ccc(Cn2cnc3c(Nc4ccc(Cl)cc4)ncnc32)cc1
Pancreatic alpha-amylase | enzyme activity | inhibitor | absorbance |  | 4.41 | COc1cc(/C=N/NC(=S)N/N=C/c2ccc(Br)s2)ccc1Oc1ccnc2cc(Cl)ccc12
ALDH1A3 | enzyme activity | inhibitor |  |  | > 5.00 | OC[C@H]1O[C@@H](Oc2ccc(O)c3cccc(O)c23)[C@H](O)[C@@H](O)[C@@H]1O
PADI4 | enzyme activity | inhibitor | fluorescence | with preincubation | 5.83 | N=C(CCl)NCCC[C@H](NC(=O)c1ccc2cc(Br)ccc2n1)C(=O)NCc1ccccc1
MAOB | enzyme activity | inhibitor |  |  | 7.92 | O=C(Nc1ccc(Cl)c(Br)c1)c1ccc2c(c1)C(=O)NC2=O
MAOB | enzyme activity | inhibitor |  |  | 4.89 | NC/C(=C\F)COc1cccc(Cn2c(=S)[nH]c(=O)c3[nH]cnc32)c1
Endothelin receptor type B (EDNRB, Homo sapiens, UniProt P24530) | ligand displacement |  | radioligand | cell membranes | 8.48 | CCCC[C@@H](NC(=O)[C@@H](Cc1cn(C(=O)OC)c2ccccc12)NC(=O)[C@H](CC(C)(C)C)NC(=O)N1[C@H](C)CCC[C@@H]1C)C(=O)O
HDAC9 | enzyme activity | inhibitor |  |  | < 5.00 | COc1ccc(N(Cc2nc(-c3ccc(F)cc3)cs2)C(=O)CCCCCC(=O)NO)cc1
PADI4 | enzyme activity | inhibitor | fluorescence | with preincubation | 6.53 | N=C(CCl)NCCC[C@H](NC(=O)c1ccc2cc(B(O)O)ccc2c1)c1nc2ccccc2[nH]1
CHRM4 | ligand displacement |  | radioligand | cell membranes | 4.94 | O=C(CCNC(=O)CNC(=O)CC(c1ccccc1)(c1ccccc1)c1ccccc1)NCC1CCN(Cc2ccc(F)cc2)CC1
PADI4 | enzyme activity | inhibitor | fluorescence | with preincubation | 5.66 | N=C(CCl)NCCC[C@H](NC(=O)c1ccc(B(O)O)cc1)c1nc2ccccc2[nH]1
Pancreatic alpha-amylase | enzyme activity | inhibitor | absorbance |  | 4.27 | COc1cc(/C=N/NC(=S)NN=Cc2sccc2C)ccc1Oc1ccnc2cc(Cl)ccc12
MAOB | enzyme activity | inhibitor |  |  | 7.85 | O=C(Nc1ccc(Cl)c(Cl)c1)c1ccc2c(c1)C(=O)NC2=O
PADI4 | enzyme activity | inhibitor | fluorescence | with preincubation | 6.44 | COc1ccc2cc(C(=O)N[C@@H](CCCNC(=N)CCl)C(=O)NCc3ccccc3)[nH]c2c1
Pancreatic alpha-amylase | enzyme activity | inhibitor | absorbance |  | 4.30 | COc1cc(/C=N/NC(=S)N/N=C/c2ccc(Br)cc2)ccc1Oc1ccnc2cc(Cl)ccc12
ALDH1A3 | enzyme activity | inhibitor |  |  | > 5.00 | COc1nc2ccc(Br)cc2cc1[C@@H](c1ccccc1)[C@@](O)(CCN(C)C)c1cccc2ccccc12

target | read-out | mode | method | setting | pIC50 | SMILES
Catechol O-methyltransferase (Comt, Rattus norvegicus, UniProt P22734) | enzyme activity | inhibitor |  |  | 4.79 | C[C@@]12C[C@@]3(O)O[C@@H](O1)[C@]1(COC(=O)c4ccccc4)[C@H]3C[C@@]12O[C@@H]1O[C@H](COC(=O)c2cc(O)c(O)c(O)c2)[C@@H](O)[C@H](O)[C@H]1O
CHRM4 | ligand displacement |  | radioligand | cell membranes | < 4.52 | O=C(CCNC(=O)CNC(=O)CC(c1ccccc1)(c1ccccc1)c1ccccc1)NC[C@@H]1CCCN(Cc2cccnc2F)C1
ALDH1A3 | enzyme activity | inhibitor |  |  | > 5.00 | Nc1nc2c(s1)C(c1ccccc1Cl)CC(=O)N2 (stereo not drawn)
CA9 | enzyme activity | inhibitor |  |  | 5.72 | NS(=O)(=O)c1cccc(Nc2nc(-c3cc4cc(Br)ccc4oc3=O)cs2)c1
CA9 | enzyme activity | inhibitor |  |  | 6.68 | NS(=O)(=O)c1ccc(-c2ccc(Nc3ccncc3)cc2)cc1
Pancreatic alpha-amylase | enzyme activity | inhibitor | absorbance |  | 4.24 | COc1cc(/C=N/NC(=S)NN=Cc2scnc2C)ccc1Oc1ccnc2cc(Cl)ccc12
MAOB | enzyme activity | inhibitor |  |  | 6.54 | O=C(Nc1cccc(Cl)c1)c1ccc2c(c1)C(=O)NC2=O
Pancreatic alpha-amylase | enzyme activity | inhibitor | absorbance |  | 4.23 | COc1cc(/C=N/NC(=S)N/N=C\c2ccc(CCl)cc2)ccc1Oc1ccnc2cc(Cl)ccc12
CA9 | enzyme activity | inhibitor |  |  | 5.87 | CN1CCN(c2nc(-c3cc4cc(Br)ccc4oc3=O)cs2)CC1
PADI4 | enzyme activity | inhibitor | fluorescence | with preincubation | 6.47 | N=C(CCl)NCCC[C@H](NC(=O)c1cnc2cc(O)ccc2c1)C(=O)NCc1ccccc1
Pancreatic alpha-amylase | enzyme activity | inhibitor | absorbance |  | 4.36 | COc1cc(/C=N/NC(=S)N/N=C/c2ccc(Cl)cc2)ccc1Oc1ccnc2cc(Cl)ccc12
HDAC9 | enzyme activity | inhibitor |  |  | < 5.00 | COc1ccc(N(Cc2csc(-c3ccc(Br)cc3)n2)C(=O)CCCCCC(=O)NO)cc1
MAOB | enzyme activity | inhibitor |  |  | 7.26 | O=C(Nc1cc(Cl)cc(Cl)c1)c1ccc2c(c1)C(=O)NC2=O
Lactoylglutathione lyase (GLO1, Homo sapiens, UniProt Q04760) | enzyme activity | inhibitor |  |  | 5.28 | O=C(N[C@@H](CSCc1ccccc1)C(=O)NO)c1ccccc1
PADI4 | enzyme activity | inhibitor | fluorescence | with preincubation | 6.23 | N=C(CCl)NCCC[C@H](NC(=O)c1cccc(-c2ccc(B(O)O)cc2)c1)c1nc2ccccc2[nH]1
CA9 | enzyme activity | inhibitor |  |  | 5.36 | O=C(O)c1ccc(Nc2nc(-c3cc4cc(Br)ccc4oc3=O)cs2)cc1
Pancreatic alpha-amylase | enzyme activity | inhibitor | absorbance |  | 4.28 | COc1cc(/C=N/NC(=S)N/N=C\c2ccc([N+](=O)[O-])cc2)ccc1Oc1ccnc2cc(Cl)ccc12
PADI4 | enzyme activity | inhibitor | fluorescence | with preincubation | 5.66 | Cc1ccc(COc2ccc3ccc(C(=O)N[C@@H](CCCNC(=N)CCl)C(=O)NCc4ccccc4)cc3c2)cc1
Beta-1 adrenergic receptor (ADRB1, Homo sapiens, UniProt P08588) | cAMP | antagonist |  |  | 5.17 | CN1CCC(CNc2ccc3ncc(-c4cccc(OC(F)(F)F)c4)n3n2)CC1
